Results published in ChEMBL document CHEMBL1140873, “Interaction between double helix DNA fragments and a new topopyrone acting as human topoisomerase I poison” (Bioorg Med Chem, 2009).
Active and inactive are the calls of the source. The calls are words filed in the database; no cut-off is given here.

Legend:
[1] = Binding affinity to oligonucleotide d(ATGCGCAT)2 by UV-visible spectroscopy
Method in brief: (§1)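 Apparent DNA–drug binding constants measured by UV titration at 25 °C, read at λmax 376 nm. A 5.0 x 10^-? M aqueous drug stock was added in increasing amounts to a 1.0 x 10^-5 M oligonucleotide solution.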

[2] = Binding affinity to oligonucleotide d(CGTACG)2 at [drug]/[DNA] ratio of 4 by NMR spectroscopy
Method in brief: (§2)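 1H NMR titration at 600 MHz. A drug stock (23.4 mM) was added in increasing amounts to oligonucleotide up to R = [2]/[DNA] = 4.0. An inverse titration added DNA to 0.2 mM drug. Conditions were D2O, 10 mM phosphate, 0.1 M NaCl, pH 6.7, 25 °C. Shifts were referenced to external DSS.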

[3] = Binding affinity to oligonucleotide d(CGTACG)2 at [drug]/[DNA] ratio of 3 by NMR DOSY experiment
Method in brief: (§3)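 DOSY at 25 °C on the complex in D2O, 0.1 M NaCl, 10 mM phosphate, pH 6.7, with drug at 5.4 mM. Gradient pulse 1.5 ms, 64 increments. Molecular mass was read from a calibration curve of diffusion standards from glucose up to trypsin (Mr 180–23,500).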

[4] = Binding affinity to oligonucleotide d(CGTACG)2 at [drug]/[DNA] ratio of 2 by NOESY experiment
Method in brief: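 Phase-sensitive NOESY (TPPI) run at 25 °C in D2O and 15 °C in H2O/D2O 90:10. Sample was complex at R = 2 in 10 mM phosphate pH 6.7 with 100 mM NaCl. Mixing time 300 ms, 2K x 512 FIDs, 1.5 s recycle delay, 80 scans. Ligand–DNA NOEs were treated as transferred NOEs.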

[5] = Binding affinity to oligonucleotide d(CGTATACG)2 by UV-visible spectroscopy; method in brief: as §1
[6] = Binding affinity to oligonucleotide d(CGTACG)2 assessed as intercalation by single diffusion coefficient experiment; method in brief: as §3
[7] = Binding affinity to oligonucleotide d(CGTACG)2 by single diffusion coefficient experiment; method in brief: as §3
[8] = Binding affinity to oligonucleotide d(CGTACG)2 by UV-visible spectroscopy; method in brief: as §1
[9] = Binding affinity to oligonucleotide d(CGTACG)2 at [drug]/[DNA] ratio of 4 by NMR DOSY experiment; method in brief: as §3
[10] = Binding affinity to oligonucleotide d(CGTACG)2 at [drug]/[DNA] ratio of 1 by NMR spectroscopy; method in brief: as §2

SMILES: Cc1cc(=O)c2ccc3c(c2o1)C(=O)c1c(OCCN(C)C)cccc1C3=O
- K [1]: 6 ×10³ /M
- Activity [2]: Active
- Activity [3]: Active
- Activity [4]: Active
- K [5]: 1 ×10³ /M
- Activity [6]: Active
- Activity [7]: Active
- K [8]: 4 ×10³ /M
- Activity [9]: Active
- Activity [10]: Active
